ChEMBL document CHEMBL4229335 (Eur J Med Chem, 2018)

Tests used:
HL-60 = assay: Antiproliferative activity against human HL60 cells after 72 hrs by MTT assay; format: functional, cell-based; conditions: HL-60, 72 h
How it was run: (§1)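 MTT assay with 72 h exposure to graded concentrations in triplicate. MTT solution then DMSO were added, followed by 10 min at room temperature, with absorbance read at 490 nm. IC50 is reported as the mean of three independent experiments. 5-FU served as positive control.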

PC-3 = assay: Antiproliferative activity against human PC3 cells after 72 hrs by MTT assay; format: functional, cell-based; conditions: PC-3, 72 h; how it was run: as §1
Bel-7402 = assay: Antiproliferative activity against human Bel7402 cells after 72 hrs by MTT assay; format: functional, cell-based; conditions: Bel-7402, 72 h; how it was run: as §1
Bel7402/5-FU = assay: Antiproliferative activity against human Bel7402/5-FU cells after 72 hrs by MTT assay; format: functional, cell-based; how it was run: as §1
L02 = assay: Antiproliferative activity against human LO2 cells after 72 hrs by MTT assay; format: cell-based; conditions: L02, 72 h; how it was run: as §1
[1] = Selectivity index, ratio of IC50 for human LO2 cells to IC50 for human Bel7402 cells; format: toxicity; conditions: LO2 cells versus Bel7402 cells, read-out: Ratio IC50
How it was run: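 SI was calculated as IC50 in L-02 normal liver cells divided by IC50 in Bel-7402 cells, both from the 72 h MTT assay.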

Row | Compound | IC50 (HL-60) [µM] | IC50 (PC-3) [µM] | IC50 (Bel-7402) [µM] | IC50 (Bel7402/5-FU) [µM] | IC50 (L02) [µM] | selectivity ratio [1]
1 | C=C1C(=O)[C@@]23C(=O)O[C@H]4CCC(C)(C)[C@H]5[C@H](OC(=O)CCC(=O)N[C@@H](Cc6ccc(N(CCCl)CCCl)cc6)C(=O)OC)OC[C@@]45[C@@H]2CC[C@@H]1[C@H]3OC(=O)CCC(=O)N[C@@H](Cc1ccc(N(CCCl)CCCl)cc1)C(=O)OC | 17.6 | > 100 | 5.73 | 7.93 | > 100 | 
2 | C=C1C(=O)[C@@]23C(=O)O[C@H]4CCC(C)(C)[C@H]5C(=O)OC[C@@]45[C@@H]2CC[C@@H]1[C@H]3OC(=O)CCC(=O)N[C@@H](Cc1ccc(N(CCCl)CCCl)cc1)C(=O)OC | 18.5 | > 100 | 6.5 | 12.8 | > 100 | 
3 | C=C1C(=O)[C@@]23C(=O)O[C@H]4CCC(C)(C)[C@H]5C(=O)OC[C@@]45[C@@H]2CC[C@@H]1[C@H]3OC(=O)c1ccc(N(CCCl)CCCl)cc1 | 5.57 | 7.03 | 1.6 | 2.9 | 62.8 | 39.3
4 | O=c1[nH]cc(F)c(=O)[nH]1 [FLUOROURACIL] |  |  |  | > 80 |  | 
5 | C=C1C(=O)[C@@]23C(=O)O[C@H]4CCC(C)(C)[C@H]5[C@H](O)OC[C@@]45[C@@H]2CC[C@@H]1[C@H]3OC(=O)CCCc1ccc(N(CCCl)CCCl)cc1 | 6.35 | 7.32 | 2.08 | 8.49 | 69.9 | 33.6
6 | C=C1C(=O)[C@]23[C@H](O)[C@H]1CC[C@H]2[C@@]12CO[C@]3(O)[C@@H](O)[C@@H]1C(C)(C)CC[C@@H]2O [ORIDONIN] | 14.3 | 11 | 7.36 | 10.5 | 18.9 | 2.6
